Converted amounts (≈) assume the structure as drawn. The source made the active and inactive calls. The rule behind the calls is not given here.
Tests used:
Enterococcus faecalis [1] = experiment: Antimicrobial activity against Enterococcus faecalis ATCC 29212 assessed as diameter of the inhibition zone after 24 hrs by paper disk agar diffusion method; type: functional
How it was run: (§1)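 Overnight cultures were spread on agar: tryptone soy agar for Listeria, azide dextrose agar for Enterococcus, and nutrient agar for the other bacteria. 6.4 mm paper disks each received 300 µg of substance in 15 µL DMSO. Plates were incubated at 37 °C for 24 h and the inhibition-zone diameter measured. Chloramphenicol served as control. At least three replicates were run.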

Staphylococcus aureus [2] = experiment: Antimicrobial activity against Staphylococcus aureus ATCC 25923 assessed as diameter of the inhibition zone after 24 hrs by paper disk agar diffusion method; type: functional; how it was run: as §1
Bacillus cereus [3] = experiment: Antimicrobial activity against Bacillus cereus ATCC 11778 assessed as diameter of the inhibition zone after 24 hrs by paper disk agar diffusion method; type: functional; how it was run: as §1
Pyricularia oryzae = experiment: Antimicrobial activity against Pyricularia oryzae DSMZ 62938 assessed as diameter of the inhibition zone after 48 hrs by paper disk agar diffusion method; type: functional
How it was run: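 Overnight culture spread on potato dextrose agar; 6.4 mm paper disks loaded with compound dissolved in DMSO. […] served as the reference control. Plates incubated at 25 °C for 48 h, then the diameter of the inhibition zone was measured in mm. At least three replicates.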

[4] = Cytotoxicity against human peripheral blood lymphocytes assessed as mitotic index at 10 ug/mL; details: pbl
How it was run: (§2)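 Heparinized whole blood from healthy donors was cultured in Ham's F-10 with 15% fetal calf serum, phytohemagglutinin, L-glutamine, streptomycin and penicillin. Compounds at 10 or 100 µg/mL were added after 24 h and culture continued to 48 h. Colcemid (0.5 µg/mL final) was present for the last 3 h. Mitotic index was scored on metaphase spreads at 500×. 2% H2O2 was the positive control.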

[5] = Cytotoxicity against human peripheral blood lymphocytes assessed as mitotic index at 100 ug/mL; details: pbl; how it was run: as §2
Bacillus subtilis [6] = experiment: Antimicrobial activity against Bacillus subtilis ATCC 6633 assessed as diameter of the inhibition zone after 24 hrs by paper disk agar diffusion method; type: functional; how it was run: as §1
Pseudomonas aeruginosa = experiment: Antimicrobial activity against Pseudomonas aeruginosa ATCC 27853 assessed as diameter of the inhibition zone after 24 hrs by paper disk agar diffusion method; type: functional; how it was run: as §1
Candida albicans = experiment: Antimicrobial activity against Candida albicans ATCC 10231 assessed as diameter of the inhibition zone after 48 hrs by paper disk agar diffusion method; type: functional
How it was run: (§3)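 Fungal disk diffusion: overnight cultures were spread on potato dextrose agar. 6.4 mm paper disks each carried 300 µg of substance in 15 µL DMSO. Plates were incubated at 25 °C for 48 h and the inhibition-zone diameter read. Actidione was the control for A. niger and chloramphenicol for C. albicans. At least three replicates were run.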

Listeria monocytogenes [7] = experiment: Antimicrobial activity against Listeria monocytogenes ATCC 7644 assessed as diameter of the inhibition zone after 24 hrs by paper disk agar diffusion method; type: functional; how it was run: as §1
Aspergillus niger = experiment: Antimicrobial activity against Aspergillus niger ATCC 16404 assessed as diameter of the inhibition zone after 48 hrs by paper disk agar diffusion method; type: functional; how it was run: as §3
Salmonella enteritidis = experiment: Antimicrobial activity against Salmonella enteritidis ATCC 13076 assessed as diameter of the inhibition zone after 24 hrs by paper disk agar diffusion method; type: functional, Salmonella enterica subsp. enterica serovar Enteritidis; how it was run: as §1
Escherichia coli = experiment: Antimicrobial activity against Escherichia coli ATCC 8739 assessed as diameter of the inhibition zone after 24 hrs by paper disk agar diffusion method; type: functional; how it was run: as §1
Bacillus cereus [8] = experiment: Antimicrobial activity against Bacillus cereus ATCC 11778 after 16 to 20 hrs by broth dilution method; type: functional; details: for MIC: Bacillus cereus, ATCC 11778
How it was run: (§4)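 Dilution method used overnight cultures and serial compound dilutions from 500 down to 1.95 µg/mL, with chloramphenicol from 50 to 0.195 µg/mL. Incubation was at 35 °C for 16–20 h, and MIC and MLC were determined. At least three replicates were run. Only compounds giving disk inhibition diameters of 11 mm or more were tested.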

Listeria monocytogenes [9] = experiment: Antimicrobial activity against Listeria monocytogenes ATCC 7644 after 16 to 20 hrs by broth dilution method; type: functional; details: for MIC: Listeria monocytogenes, ATCC 7644; how it was run: as §4
Staphylococcus aureus [10] = experiment: Antimicrobial activity against Staphylococcus aureus ATCC 25923 after 16 to 20 hrs by broth dilution method; type: functional; details: for MIC: Staphylococcus aureus, ATCC 25923; how it was run: as §4
Bacillus subtilis [11] = experiment: Antimicrobial activity against Bacillus subtilis ATCC 6633 after 16 to 20 hrs by broth dilution method; type: functional; details: for MIC: Bacillus subtilis, ATCC 6633; how it was run: as §4
Enterococcus faecalis [12] = experiment: Antimicrobial activity against Enterococcus faecalis ATCC 29212 after 16 to 20 hrs by broth dilution method; type: functional; details: for MIC: Enterococcus faecalis, ATCC 29212; how it was run: as §4
Bacillus cereus [13] = experiment: Antimicrobial activity against Bacillus cereus ATCC 11778 after 1 year; type: functional, organism-based

| Compound | inhibition zone (IZ) (Enterococcus faecalis [1]) [mm] | inhibition zone (IZ) (Staphylococcus aureus [2]) [mm] | inhibition zone (IZ) (Bacillus cereus [3]) [mm] | inhibition zone (IZ) (Pyricularia oryzae) [mm] | Activity [4] | Activity [5] | inhibition zone (IZ) (Bacillus subtilis [6]) [mm] | inhibition zone (IZ) (Pseudomonas aeruginosa) [mm] | inhibition zone (IZ) (Candida albicans) [mm] | inhibition zone (IZ) (Listeria monocytogenes [7]) [mm] | inhibition zone (IZ) (Aspergillus niger) [mm] | inhibition zone (IZ) (Salmonella enteritidis) [mm] | inhibition zone (IZ) (Escherichia coli) [mm] | MIC (Bacillus cereus [8]) [µg/mL] | MIC (Listeria monocytogenes [9]) [µg/mL] | MIC (Staphylococcus aureus [10]) [µg/mL] | MIC (Bacillus subtilis [11]) [µg/mL] | MLC (Enterococcus faecalis [12]) [µg/mL] | MIC (Enterococcus faecalis [12]) [µg/mL] | MLC (Listeria monocytogenes [9]) [µg/mL] | also measured |
| --- | --- | --- | --- | --- | --- | --- | --- | --- | --- | --- | --- | --- | --- | --- | --- | --- | --- | --- | --- | --- | --- |
| CCCCCCCCCCCCO[C@@H]1C[C@@H](O)[C@H](O)[C@@H](CO)O1 | <6.4 | <6.4 | <6.4 | <6.4 | 13.5 | 7.75 | 9 | <6.4 | 9 | 10 | <6.4 | <6.4 | <6.4 | – | – | – | – | – | – | – | – |
| CCCCCCCCO[C@@H]1C[C@H](O)[C@@H](O)[C@H](C)O1 | 9 | 12 | 12 | <6.4 | – | – | 10 | 9 | 11 | 10 | <6.4 | <6.4 | 9 | > 500 | > 500 | > 500 | > 500 | – | – | – | – |
| CCCCCCCCCCCCO[C@H]1C[C@@H](O)[C@H](O)[C@@H](CO)O1 | 17 | <6.4 | 10 | <6.4 | 13.5 | 6.75 | 10 | <6.4 | 10 | <6.4 | <6.4 | <6.4 | <6.4 | > 500 | 250 (≈ 752 µM) | > 500 | > 500 | >500 | 31.3 (≈ 94.1 µM) | >500 | – |
| CCCCCCCCO[C@H]1C[C@H](O)[C@@H](O)[C@H](C)O1 | 10 | 11 | 12 | 13 | – | – | 12 | 8 | 10 | 10 | <6.4 | <6.4 | 8 | 250 (≈ 960 µM) | – | 500 (≈ 1920 µM) | 250 (≈ 960 µM) | – | – | – | MLC (Bacillus cereus [8]): 500 µg/mL (≈ 1920 µM); MLC (Staphylococcus aureus [10]): 500 µg/mL (≈ 1920 µM); MLC (Bacillus subtilis [11]): >500 µg/mL |
| O=C(N[C@H](CO)[C@H](O)c1ccc([N+](=O)[O-])cc1)C(Cl)Cl [CHLORAMPHENICOL] | – | – | – | – | – | – | – | – | – | – | – | – | – | 6.3 (≈ 19.5 µM) | 6.3 (≈ 19.5 µM) | 6.3 (≈ 19.5 µM) | 3.1 (≈ 9.59 µM) | >50 | 6.3 (≈ 19.5 µM) | >50 | MLC (Bacillus cereus [8]): 12.5 µg/mL (≈ 38.7 µM); MLC (Staphylococcus aureus [10]): >50 µg/mL; MLC (Bacillus subtilis [11]): >50 µg/mL |
| CCCCCCCCCCCCO[C@H]1C[C@H](O)[C@@H](O)[C@H](C)O1 | 13 | 9 | 27 | <6.4 | – | – | 25 | <6.4 | <6.4 | 12 | <6.4 | <6.4 | <6.4 | 7.8 (≈ 24.6 µM) | 31.3 (≈ 98.9 µM) | – | 7.8 (≈ 24.6 µM) | >250 | 15.6 (≈ 49.3 µM) | 62.5 (≈ 197 µM) | MLC (Bacillus cereus [8]): 7.8 µg/mL (≈ 24.6 µM); MLC (Bacillus subtilis [11]): 15.6 µg/mL (≈ 49.3 µM); Activity (Bacillus cereus [13]): Active |
| CCCCCCCCO[C@H]1C[C@@H](O)[C@H](O)[C@@H](CO)O1 | 14 | <6.4 | 11 | <6.4 | – | – | 12 | <6.4 | <6.4 | <6.4 | <6.4 | <6.4 | <6.4 | > 500 | – | – | > 500 | >500 | 31.3 (≈ 113 µM) | – | – |
| CCCCCCCCCCCCO[C@@H]1C[C@H](O)[C@@H](O)[C@H](C)O1 | <6.4 | <6.4 | <6.4 | <6.4 | – | – | <6.4 | <6.4 | <6.4 | <6.4 | <6.4 | <6.4 | <6.4 | – | – | – | – | – | – | – | – |
| CCCCCCCCO[C@@H]1C[C@@H](O)[C@H](O)[C@@H](CO)O1 | <6.4 | <6.4 | <6.4 | <6.4 | 10.75 | 3 | <6.4 | <6.4 | <6.4 | <6.4 | <6.4 | <6.4 | <6.4 | – | – | – | – | – | – | – | – |
